Measurements from EPA's CvTdb concentration-time database.
Where “and” joins values, the source holds several entries; their conditions need not be identical. Equal values may be shown once.

Experiments:
Rat [1] = experiment: concentration in brain after dosing; settings: 2 h; dosed: 2-Methyltetrahydrofuran; 40 mg/kg; iv; Female; Harlan Sprague Dawley
Rat [2] = experiment: concentration in plasma after dosing; settings: 0.75 h; dosed: 2-Methyltetrahydrofuran; 40 mg/kg; iv; Male; Harlan Sprague Dawley
Rat [3] = experiment: concentration in brain after dosing; settings: 0.75 h; dosed: 2-Methyltetrahydrofuran; 40 mg/kg; iv; Male; Harlan Sprague Dawley
Rat [4] = experiment: concentration in plasma after dosing; settings: 6 h; dosed: 2-Methyltetrahydrofuran; 40 mg/kg; iv; Male; Harlan Sprague Dawley
Rat [5] = experiment: concentration in brain after dosing; settings: 0.75 h; dosed: 2-Methyltetrahydrofuran; 40 mg/kg; iv; Male; Harlan Sprague Dawley; remark: listed apart in the source
Rat [6] = experiment: concentration in plasma after dosing; settings: 4 h; dosed: 2-Methyltetrahydrofuran; 40 mg/kg; iv; Male; Harlan Sprague Dawley
Rat [7] = experiment: concentration in brain after dosing; settings: 4 h; dosed: 2-Methyltetrahydrofuran; 40 mg/kg; iv; Female; Harlan Sprague Dawley
Rat [8] = experiment: concentration in brain after dosing; settings: 7 min; dosed: 2-Methyltetrahydrofuran; 40 mg/kg; iv; Male; Harlan Sprague Dawley
Rat [9] = experiment: concentration in brain after dosing; settings: 2 h; dosed: 2-Methyltetrahydrofuran; 40 mg/kg; iv; Female; Harlan Sprague Dawley; remark: listed apart in the source
Rat [10] = experiment: concentration in plasma after dosing; settings: 7 min; dosed: 2-Methyltetrahydrofuran; 40 mg/kg; iv; Male; Harlan Sprague Dawley
Rat [11] = experiment: concentration in liver after dosing; settings: 1 h; dosed: Fluorotelomer alcohol 8+2; 80 mg/kg; oral; Female; Harlan Sprague Dawley
Rat [12] = experiment: concentration in brain after dosing; settings: 3 h; dosed: Fluorotelomer alcohol 8+2; 80 mg/kg; oral; Female; Harlan Sprague Dawley
Rat [13] = experiment: concentration in liver after dosing; settings: 12 h; dosed: Fluorotelomer alcohol 8+2; 80 mg/kg; oral; Female; Harlan Sprague Dawley
Rat [14] = experiment: concentration in kidney after dosing; settings: 0.5 h; dosed: Fluorotelomer alcohol 8+2; 80 mg/kg; oral; Female; Harlan Sprague Dawley
Rat [15] = experiment: concentration in brain after dosing; settings: 6 h; dosed: Fluorotelomer alcohol 8+2; 80 mg/kg; oral; Female; Harlan Sprague Dawley
Rat [16] = experiment: concentration in liver after dosing; settings: 3 h; dosed: Fluorotelomer alcohol 8+2; 80 mg/kg; oral; Female; Harlan Sprague Dawley
Rat [17] = experiment: concentration in plasma after dosing; settings: 1 h; dosed: Gemfibrozil; 50 mg/kg; oral; Male; Sprague-Dawley
Rat [18] = experiment: concentration in plasma after dosing; settings: 10 h; dosed: Gemfibrozil; 50 mg/kg; oral; Male; Sprague-Dawley
Rat [19] = experiment: concentration in plasma after dosing; settings: 4 h; dosed: Gemfibrozil; 100 mg/kg; oral; Male; Sprague-Dawley
Rat [20] = experiment: concentration in plasma after dosing; settings: 0.5 h; dosed: Gemfibrozil; 100 mg/kg; oral; Male; Sprague-Dawley
Rat [21] = experiment: concentration in kidney after dosing; settings: 0.5 h; dosed: Perfluorohexanoic Acid; 80 mg/kg; oral; Female; Harlan Sprague Dawley
Rat [22] = experiment: concentration in brain after dosing; settings: 6 h; dosed: Perfluorohexanoic Acid; 80 mg/kg; oral; Male; Harlan Sprague Dawley
Rat [23] = experiment: concentration in plasma after dosing; settings: 0.5 h; dosed: Perfluorohexanoic Acid; 40 mg/kg; iv; Male; F344
Rat [24] = experiment: concentration in liver after dosing; settings: 3 h; dosed: Perfluorohexanoic Acid; 80 mg/kg; oral; Male; Harlan Sprague Dawley
Rat [25] = experiment: concentration in brain after dosing; settings: 0.5 h; dosed: Perfluorohexanoic Acid; 80 mg/kg; oral; Male; Harlan Sprague Dawley
Rat [26] = experiment: concentration in liver after dosing; settings: 0.5 h; dosed: Perfluorohexanoic Acid; 80 mg/kg; oral; Male; Harlan Sprague Dawley
Rat [27] = experiment: concentration in liver after dosing; settings: 1 h; dosed: Perfluorohexanoic Acid; 80 mg/kg; oral; Female; Harlan Sprague Dawley
Rat [28] = experiment: concentration in kidney after dosing; settings: 1848 h; dosed: Perfluorooctane Sulfonate; 2 mg/kg; oral; Female; Harlan Sprague Dawley
Rat [29] = experiment: concentration in liver after dosing; settings: 3360 h; dosed: Perfluorooctane Sulfonate; 20 mg/kg; oral; Male; Harlan Sprague Dawley
Rat [30] = experiment: concentration in plasma after dosing; settings: 3360 h; dosed: Perfluorooctane Sulfonate; 2 mg/kg; oral; Female; Harlan Sprague Dawley
Rat [31] = experiment: concentration in plasma after dosing; settings: 6 h; dosed: Perfluorooctane Sulfonate; 2 mg/kg; oral; Female; Harlan Sprague Dawley
Rat [32] = experiment: concentration in brain after dosing; settings: 864 h; dosed: Perfluorooctane Sulfonate; 20 mg/kg; oral; Male; Harlan Sprague Dawley
Rat [33] = experiment: concentration in liver after dosing; settings: 24 h; dosed: Perfluorooctane Sulfonate; 20 mg/kg; oral; Male; Harlan Sprague Dawley
rat [34] = experiment: concentration in blood after dosing; negative times count back from the end of exposure; settings: dosed: trichloroethylene, 50 ppm, inhalation, duration: 4 hr, male, Sprague Dawley
human = experiment: concentration in expired air after dosing; settings: dosed: trichloroethylene, 100 ppm, inhalation, duration: 4 hr, person
Summary of the method: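 Sampling and analytical methods are those of each source and frequently went unreported. The concentration-versus-time and amount-versus-time points were compiled from published in vivo toxicokinetic studies and two structured collections. Most were digitised from plot screenshots with WebPlotDigitizer, with others copied from tables, in the reported units.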

CC1CCCO1 (stereo unspecified) [2-Methyltetrahydrofuran]
Settings | concentration in brain [ng/mL] | concentration in plasma [ng/mL]
Rat [1] | 9940 | –
Rat [2] | – | 29200
Rat [3] | 11300 | –
Rat [4] | – | 16.9
Rat [5] | 11400 | –
Rat [6] | – | 312
Rat [7] | 111 | –
Rat [8] | 25400 | –
Rat [9] | 3530 | –
Rat [10] | – | 48100

O=C(O)CCC(F)(F)C(F)(F)C(F)(F)C(F)(F)C(F)(F)C(F)(F)C(F)(F)F [Fluorotelomer acid 7+3]
Settings | concentration in brain [ng/g] | concentration in kidney [ng/g] | concentration in liver [ng/g]
Rat [11] | – | – | 1340
Rat [12] | 1580 | – | –
Rat [13] | – | – | 5690
Rat [14] | – | 435 | –
Rat [15] | 1040 | – | –
Rat [16] | – | – | 11400

Cc1ccc(C)c(OCCCC(C)(C)C(=O)O)c1 [Gemfibrozil]
Settings | concentration in plasma [ng/mL]
Rat [17] | 7680
Rat [18] | 1930
Rat [19] | 6150
Rat [20] | 33900

O=C(O)C(F)(F)C(F)(F)C(F)(F)C(F)(F)C(F)(F)F [Perfluorohexanoic Acid]
Settings | concentration in brain [ng/g] | concentration in kidney [ng/g] | concentration in liver [ng/g] | concentration in plasma [ng/mL]
Rat [21] | – | 48100 | – | –
Rat [22] | 694 | – | – | –
Rat [23] | – | – | – | 8680
Rat [24] | – | – | 37400 | –
Rat [25] | 2500 | – | – | –
Rat [26] | – | – | 67900 | –
Rat [27] | – | – | 41600 | –

O=S(=O)([O-])C(F)(F)C(F)(F)C(F)(F)C(F)(F)C(F)(F)C(F)(F)C(F)(F)C(F)(F)F [Perfluorooctane Sulfonate]
Settings | concentration in brain [ng/g] | concentration in kidney [ng/g] | concentration in liver [ng/g] | concentration in plasma [ng/mL]
Rat [28] | – | 860 | – | –
Rat [29] | – | – | 23900 | –
Rat [30] | – | – | – | 428
Rat [31] | – | – | – | 4580
Rat [32] | 2330 | – | – | –
Rat [33] | – | – | 157000 | –

ClC=C(Cl)Cl [trichloroethylene]
Settings | concentration in blood [ng/mL] | concentration in expired air
human, 0.1172 h | – | 7.17 ppm
human, 0.1972 h | – | 5.83 ppm
human, 0.3304 h | – | 5.7 ppm
human, 0.4637 h | – | 4.83 ppm
human, 0.9967 h | – | 2.59 ppm
human, 2.009 h | – | 1.89 ppm
human, 4.021 h | – | 1.39 ppm
human, 5.993 h | – | 1.35 ppm
human, 8.019 h | – | 1.01 ppm
human, 10.04 h | – | 1.08 ppm
human, 12.02 h | – | 0.874 ppm
human, 38 s | – | 21.7 ppm
human, 230 s | – | 14.3 ppm and 10.8 ppm
rat [34], 0.2317 h | 2420 | –
rat [34], 0.4119 h | 1510 | –
rat [34], 0.9932 h | 820 | –
rat [34], 1.803 h | 370 | –
rat [34], 3.975 h | 289 | –

rat [34], during exposure
Settings | concentration in blood [ng/mL]
-6 s | 2790
-3.423 h | 1890
-3.024 h | 1360
-1.999 h | 2680
-1.012 h | 2670
